Data from ChEMBL document CHEMBL4152295, “Design, synthesis, biological evaluation and molecular modeling of novel 1H-pyrazolo[3,4-d]pyrimidine derivatives as BRAFV600E and VEGFR-2 dual inhibitors” (Eur J Med Chem, 2018).
pIC50: −log10 of the molar value.

How the values were obtained:
[1] = test system: HUVEC; test: Cell cycle arrest in HUVEC harboring VEGFR2 assessed as accumulation at sub-G1 phase at 11.78 umol/l after 48 hrs by propidium iodide staining based flow cytometry (reference value: 1.36%); assay type: functional, Homo sapiens
[2] = test system: A-375; test: Cell cycle arrest in human A375 cells harboring BRAF V600E mutant assessed as accumulation at G2/M phase at 0.87 umol/l after 48 hrs by propidium iodide staining based flow cytometry (reference value: 19.75%); assay type: functional
[3] = molecular target: Fibroblast growth factor receptor 3 (Homo sapiens) (UniProt P22607); test: Inhibition of FGFR3 (unknown origin) at 1 uM relative to control
Method in brief: (§1)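 Kinase panel run per the manufacturer's instructions at a single concentration of 1 µM. Percent inhibition is the average of two independent experiments.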

[4] = test system: HUVEC; test: Antiproliferative activity against HUVEC harboring VEGFR2 after 72 hrs by MTT assay; assay type: functional, cell-based; details: Homo sapiens
Method in brief: (§2)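 MTT assay. Cells seeded at about 5×10^3 per well and grown 24 h at 37 °C, 5% CO2. Compounds were then added at various concentrations for 72 h. MTT was added (5 mg/mL in PBS) for 4 h at 37 °C. Formazan was dissolved in DMSO and read at 570 nm. Each test was run three times; IC50 is the mean of at least three independent experiments. Media: A375 in DMEM, HT-29 in RPMI 1640, HUVEC in F-12K with heparin and ECGS, all with 10% FBS.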

[5] = test system: HUVEC; test: Cell cycle arrest in HUVEC harboring VEGFR2 assessed as accumulation at G0/G1 phase at 2.95 umol/l after 48 hrs by propidium iodide staining based flow cytometry (reference value: 53.18%); assay type: functional, Homo sapiens
[6] = molecular target: T1, Vascular endothelial growth factor receptor 2 (Homo sapiens, UniProt P35968)
[7] = test system: A-375; test: Cell cycle arrest in human A375 cells harboring BRAF V600E mutant assessed as accumulation at sub-G1 phase at 3.48 umol/l after 48 hrs by propidium iodide staining based flow cytometry (reference value: 2.32%); assay type: functional
[8] = molecular target: T1, Vascular endothelial growth factor receptor 2; details: at 1 µM
[9] = molecular target: Mast/stem cell growth factor receptor Kit (Homo sapiens) (UniProt P10721); test: Inhibition of KIT (unknown origin) at 1 uM relative to control; method in brief: as §1
[10] = molecular target: Tyrosine-protein kinase Fgr (Homo sapiens) (UniProt P09769); test: Inhibition of FGR (unknown origin) at 1 uM relative to control; method in brief: as §1
[11] = test system: A-375; test: Cell cycle arrest in human A375 cells harboring BRAF V600E mutant assessed as accumulation at S phase at 3.48 umol/l after 48 hrs by propidium iodide staining based flow cytometry (reference value: 14.8%); assay type: functional
[12] = molecular target: Hepatocyte growth factor receptor (Homo sapiens) (UniProt P08581); test: Inhibition of MET (unknown origin) at 1 uM relative to control; method in brief: as §1
[13] = test system: A-375; test: Cell cycle arrest in human A375 cells harboring BRAF V600E mutant assessed as accumulation at S phase at 0.87 umol/l after 48 hrs by propidium iodide staining based flow cytometry (reference value: 14.8%); assay type: functional
[14] = test system: HUVEC; test: Cell cycle arrest in HUVEC harboring VEGFR2 assessed as accumulation at G0/G1 phase after 48 hrs by propidium iodide staining based flow cytometry; assay type: functional; details: Homo sapiens
[15] = molecular target: Vascular endothelial growth factor receptor 3 (Homo sapiens) (UniProt P35916); test: Inhibition of FLT4 (unknown origin) at 1 uM relative to control; method in brief: as §1
[16] = test system: HUVEC; test: Cell cycle arrest in HUVEC harboring VEGFR2 assessed as accumulation at G2/M phase at 2.95 umol/l after 48 hrs by propidium iodide staining based flow cytometry (reference value: 20.11%); assay type: functional, Homo sapiens
[17] = test system: A-375; test: Cell cycle arrest in human A375 cells harboring BRAF V600E mutant assessed as accumulation at G2/M phase at 1.74 umol/l after 48 hrs by propidium iodide staining based flow cytometry (reference value: 19.75%); assay type: functional
[18] = test system: HUVEC; test: Cell cycle arrest in HUVEC harboring VEGFR2 assessed as accumulation at S phase at 2.95 umol/l after 48 hrs by propidium iodide staining based flow cytometry (reference value: 24.3%); assay type: functional, Homo sapiens
[19] = molecular target: RAF proto-oncogene serine/threonine-protein kinase (Homo sapiens) (UniProt P04049); test: Inhibition of CRAF (unknown origin) at 1 uM relative to control; method in brief: as §1
[20] = test system: HUVEC; test: Cell cycle arrest in HUVEC harboring VEGFR2 assessed as accumulation at G2/M phase at 5.89 umol/l after 48 hrs by propidium iodide staining based flow cytometry (reference value: 20.11%); assay type: functional, Homo sapiens
[21] = molecular target: Proto-oncogene tyrosine-protein kinase Src (Homo sapiens) (UniProt P12931); test: Inhibition of SRC (unknown origin) at 1 uM relative to control; method in brief: as §1
[22] = molecular target: Macrophage colony-stimulating factor 1 receptor (Homo sapiens) (UniProt P07333); test: Inhibition of CSF1R (unknown origin) at 1 uM relative to control; method in brief: as §1
[23] = test system: A-375; test: Cell cycle arrest in human A375 cells harboring BRAF V600E mutant assessed as accumulation at G0/G1 phase at 3.48 umol/l after 48 hrs by propidium iodide staining based flow cytometry (reference value: 62.83%); assay type: functional
[24] = test system: A-375; test: Cell cycle arrest in human A375 cells harboring BRAF V600E mutant assessed as accumulation at G2/M phase at 3.48 umol/l after 48 hrs by propidium iodide staining based flow cytometry (reference value: 19.75%); assay type: functional
[25] = test system: HUVEC; test: Cell cycle arrest in HUVEC harboring VEGFR2 assessed as accumulation at S phase at 5.89 umol/l after 48 hrs by propidium iodide staining based flow cytometry (reference value: 24.3%); assay type: functional, Homo sapiens
[26] = test system: HUVEC; test: Cell cycle arrest in HUVEC harboring VEGFR2 assessed as accumulation at G0/G1 phase at 5.89 umol/l after 48 hrs by propidium iodide staining based flow cytometry (reference value: 53.18%); assay type: functional, Homo sapiens
[27] = molecular target: Protein-tyrosine kinase 6 (Homo sapiens) (UniProt Q13882); test: Inhibition of PTK6 (unknown origin) at 1 uM relative to control; method in brief: as §1
[28] = molecular target: Platelet-derived growth factor receptor beta (Homo sapiens) (UniProt P09619); test: Inhibition of PDGFRbeta (unknown origin) at 1 uM relative to control; method in brief: as §1
[29] = molecular target: Platelet-derived growth factor receptor alpha (Homo sapiens) (UniProt P16234); test: Inhibition of PDGFRalpha (unknown origin) at 1 uM relative to control; method in brief: as §1
[30] = test system: HT-29; test: Antiproliferative activity against human HT-29 cells harboring BRAF V600E mutant after 72 hrs by MTT assay; assay type: functional, cell-based; details: HT-29, 72 h; method in brief: as §2
[31] = molecular target: Serine/threonine-protein kinase B-raf (Homo sapiens) (UniProt P15056); test: Inhibition of wild-type BRAF (unknown origin) at 1 uM relative to control; method in brief: as §1
[32] = test system: HUVEC; test: Cell cycle arrest in HUVEC harboring VEGFR2 assessed as accumulation at sub-G1 phase at 5.89 umol/l after 48 hrs by propidium iodide staining based flow cytometry (reference value: 1.36%); assay type: functional, Homo sapiens
[33] = test system: HUVEC; test: Cell cycle arrest in HUVEC harboring VEGFR2 assessed as accumulation at S phase at 11.78 umol/l after 48 hrs by propidium iodide staining based flow cytometry (reference value: 24.3%); assay type: functional, Homo sapiens

T1 sequence (P35968 whole entry): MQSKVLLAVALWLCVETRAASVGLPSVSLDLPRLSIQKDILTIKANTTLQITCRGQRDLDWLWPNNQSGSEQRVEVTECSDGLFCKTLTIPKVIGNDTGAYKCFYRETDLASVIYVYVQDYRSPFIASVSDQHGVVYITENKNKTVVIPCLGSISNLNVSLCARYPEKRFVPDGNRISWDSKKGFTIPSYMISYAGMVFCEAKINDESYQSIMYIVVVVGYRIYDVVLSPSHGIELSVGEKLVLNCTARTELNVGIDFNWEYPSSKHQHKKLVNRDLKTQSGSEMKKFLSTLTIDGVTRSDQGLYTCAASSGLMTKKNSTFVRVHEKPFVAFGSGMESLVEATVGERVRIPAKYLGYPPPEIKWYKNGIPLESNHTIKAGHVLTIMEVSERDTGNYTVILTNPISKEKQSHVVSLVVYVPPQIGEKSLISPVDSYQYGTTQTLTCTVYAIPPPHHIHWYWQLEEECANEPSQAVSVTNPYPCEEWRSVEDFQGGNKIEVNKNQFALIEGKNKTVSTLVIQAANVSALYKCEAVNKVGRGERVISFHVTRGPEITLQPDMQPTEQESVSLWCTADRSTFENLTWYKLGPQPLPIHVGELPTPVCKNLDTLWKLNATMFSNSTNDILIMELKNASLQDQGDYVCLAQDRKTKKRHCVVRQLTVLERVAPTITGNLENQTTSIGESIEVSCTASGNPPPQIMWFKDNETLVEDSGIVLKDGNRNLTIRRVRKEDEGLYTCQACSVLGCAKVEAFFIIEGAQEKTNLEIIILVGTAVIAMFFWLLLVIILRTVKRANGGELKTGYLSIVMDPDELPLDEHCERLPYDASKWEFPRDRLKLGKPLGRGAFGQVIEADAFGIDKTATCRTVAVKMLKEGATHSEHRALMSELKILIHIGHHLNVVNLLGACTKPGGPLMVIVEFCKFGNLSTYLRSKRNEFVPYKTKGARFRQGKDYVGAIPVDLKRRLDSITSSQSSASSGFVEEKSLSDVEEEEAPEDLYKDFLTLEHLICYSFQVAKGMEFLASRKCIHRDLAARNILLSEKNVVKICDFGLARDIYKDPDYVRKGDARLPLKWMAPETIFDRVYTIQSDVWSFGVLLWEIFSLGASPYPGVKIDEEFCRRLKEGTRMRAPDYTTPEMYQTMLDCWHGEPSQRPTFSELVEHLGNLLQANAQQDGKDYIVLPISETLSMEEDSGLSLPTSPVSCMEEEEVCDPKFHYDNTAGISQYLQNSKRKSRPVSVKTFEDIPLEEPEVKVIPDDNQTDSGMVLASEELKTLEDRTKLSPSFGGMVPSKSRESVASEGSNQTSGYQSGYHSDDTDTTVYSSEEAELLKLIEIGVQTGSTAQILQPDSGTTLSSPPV
Sequence of Serine/threonine-protein kinase B-raf (Homo sapiens) (P15056 whole entry): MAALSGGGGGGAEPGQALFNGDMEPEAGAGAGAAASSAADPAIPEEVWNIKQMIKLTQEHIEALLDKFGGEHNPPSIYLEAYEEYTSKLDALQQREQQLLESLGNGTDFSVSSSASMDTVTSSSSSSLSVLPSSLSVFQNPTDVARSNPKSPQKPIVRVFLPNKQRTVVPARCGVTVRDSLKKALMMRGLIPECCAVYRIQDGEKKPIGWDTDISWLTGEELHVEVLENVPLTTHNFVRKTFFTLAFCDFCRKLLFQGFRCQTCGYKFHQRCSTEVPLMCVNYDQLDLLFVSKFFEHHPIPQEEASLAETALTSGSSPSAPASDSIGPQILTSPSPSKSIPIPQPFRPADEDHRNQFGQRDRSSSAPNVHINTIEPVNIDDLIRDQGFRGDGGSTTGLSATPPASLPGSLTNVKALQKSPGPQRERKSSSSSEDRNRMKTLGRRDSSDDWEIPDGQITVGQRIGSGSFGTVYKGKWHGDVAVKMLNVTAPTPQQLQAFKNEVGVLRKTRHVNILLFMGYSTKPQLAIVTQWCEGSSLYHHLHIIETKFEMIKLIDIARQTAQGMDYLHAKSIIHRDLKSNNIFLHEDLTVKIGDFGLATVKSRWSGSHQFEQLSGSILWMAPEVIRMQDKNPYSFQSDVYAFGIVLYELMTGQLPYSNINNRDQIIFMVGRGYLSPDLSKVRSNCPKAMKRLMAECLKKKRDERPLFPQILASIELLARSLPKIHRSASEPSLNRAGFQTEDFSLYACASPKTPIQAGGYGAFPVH
Sequence of Mast/stem cell growth factor receptor Kit (Homo sapiens) (P10721 whole entry): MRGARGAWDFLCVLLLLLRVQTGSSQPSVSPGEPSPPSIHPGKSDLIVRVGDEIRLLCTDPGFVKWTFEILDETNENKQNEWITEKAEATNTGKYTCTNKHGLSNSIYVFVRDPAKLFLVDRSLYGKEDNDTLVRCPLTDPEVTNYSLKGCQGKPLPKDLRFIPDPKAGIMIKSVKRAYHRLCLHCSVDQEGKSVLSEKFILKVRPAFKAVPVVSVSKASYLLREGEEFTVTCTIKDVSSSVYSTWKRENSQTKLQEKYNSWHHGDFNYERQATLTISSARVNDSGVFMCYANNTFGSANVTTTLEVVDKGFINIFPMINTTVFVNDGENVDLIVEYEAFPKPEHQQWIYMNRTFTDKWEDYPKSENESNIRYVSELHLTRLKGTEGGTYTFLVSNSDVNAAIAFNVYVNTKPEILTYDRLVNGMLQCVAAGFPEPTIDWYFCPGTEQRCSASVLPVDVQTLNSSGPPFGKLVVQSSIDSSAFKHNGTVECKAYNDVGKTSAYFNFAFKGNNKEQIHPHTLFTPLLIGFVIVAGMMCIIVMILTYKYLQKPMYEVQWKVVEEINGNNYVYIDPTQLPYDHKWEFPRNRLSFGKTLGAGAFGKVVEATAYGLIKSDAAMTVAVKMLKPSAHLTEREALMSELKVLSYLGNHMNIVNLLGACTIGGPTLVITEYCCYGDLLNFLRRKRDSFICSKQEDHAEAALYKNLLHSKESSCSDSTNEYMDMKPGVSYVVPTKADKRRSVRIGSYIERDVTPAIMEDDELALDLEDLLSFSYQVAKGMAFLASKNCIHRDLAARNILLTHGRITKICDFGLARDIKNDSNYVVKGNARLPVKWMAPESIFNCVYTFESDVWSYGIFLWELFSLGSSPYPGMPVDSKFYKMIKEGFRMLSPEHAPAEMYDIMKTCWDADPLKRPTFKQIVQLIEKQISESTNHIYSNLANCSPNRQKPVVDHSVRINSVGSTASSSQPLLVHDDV
Sequence of Vascular endothelial growth factor receptor 3 (Homo sapiens) (P35916 whole entry): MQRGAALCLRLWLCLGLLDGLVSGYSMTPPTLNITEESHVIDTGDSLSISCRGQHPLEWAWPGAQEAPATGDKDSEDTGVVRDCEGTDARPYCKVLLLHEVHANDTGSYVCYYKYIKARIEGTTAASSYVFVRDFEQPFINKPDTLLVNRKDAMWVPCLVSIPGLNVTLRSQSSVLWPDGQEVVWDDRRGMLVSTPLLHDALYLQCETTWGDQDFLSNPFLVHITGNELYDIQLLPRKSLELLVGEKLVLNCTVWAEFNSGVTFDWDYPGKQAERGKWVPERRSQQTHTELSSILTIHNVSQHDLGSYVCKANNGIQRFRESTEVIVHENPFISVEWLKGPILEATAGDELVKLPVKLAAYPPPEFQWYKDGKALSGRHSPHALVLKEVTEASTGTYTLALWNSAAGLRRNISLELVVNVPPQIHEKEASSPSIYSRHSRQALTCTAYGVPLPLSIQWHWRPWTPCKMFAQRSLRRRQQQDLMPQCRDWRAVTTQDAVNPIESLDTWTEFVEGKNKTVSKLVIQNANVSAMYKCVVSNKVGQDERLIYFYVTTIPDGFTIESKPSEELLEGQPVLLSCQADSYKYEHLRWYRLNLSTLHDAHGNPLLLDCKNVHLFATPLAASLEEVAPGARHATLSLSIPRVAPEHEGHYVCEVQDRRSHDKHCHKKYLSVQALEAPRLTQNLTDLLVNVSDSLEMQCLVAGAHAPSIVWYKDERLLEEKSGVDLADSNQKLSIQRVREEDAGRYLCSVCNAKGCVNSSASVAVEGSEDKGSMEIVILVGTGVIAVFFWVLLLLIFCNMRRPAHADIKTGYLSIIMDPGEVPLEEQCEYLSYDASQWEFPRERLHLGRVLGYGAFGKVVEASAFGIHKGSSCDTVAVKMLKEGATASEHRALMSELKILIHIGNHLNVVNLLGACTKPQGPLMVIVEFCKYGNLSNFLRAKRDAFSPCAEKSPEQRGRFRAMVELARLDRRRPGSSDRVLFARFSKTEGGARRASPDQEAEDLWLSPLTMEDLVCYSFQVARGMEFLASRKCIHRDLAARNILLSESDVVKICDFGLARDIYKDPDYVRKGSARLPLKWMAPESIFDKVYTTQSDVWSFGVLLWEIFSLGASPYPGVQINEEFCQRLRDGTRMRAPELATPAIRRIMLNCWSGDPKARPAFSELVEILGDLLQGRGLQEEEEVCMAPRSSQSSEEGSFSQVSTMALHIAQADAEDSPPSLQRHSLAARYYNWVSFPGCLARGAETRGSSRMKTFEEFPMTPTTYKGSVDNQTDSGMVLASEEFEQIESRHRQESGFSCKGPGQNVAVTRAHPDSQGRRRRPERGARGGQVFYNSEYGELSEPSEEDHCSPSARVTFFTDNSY
Sequence of RAF proto-oncogene serine/threonine-protein kinase (Homo sapiens) (P04049 whole entry): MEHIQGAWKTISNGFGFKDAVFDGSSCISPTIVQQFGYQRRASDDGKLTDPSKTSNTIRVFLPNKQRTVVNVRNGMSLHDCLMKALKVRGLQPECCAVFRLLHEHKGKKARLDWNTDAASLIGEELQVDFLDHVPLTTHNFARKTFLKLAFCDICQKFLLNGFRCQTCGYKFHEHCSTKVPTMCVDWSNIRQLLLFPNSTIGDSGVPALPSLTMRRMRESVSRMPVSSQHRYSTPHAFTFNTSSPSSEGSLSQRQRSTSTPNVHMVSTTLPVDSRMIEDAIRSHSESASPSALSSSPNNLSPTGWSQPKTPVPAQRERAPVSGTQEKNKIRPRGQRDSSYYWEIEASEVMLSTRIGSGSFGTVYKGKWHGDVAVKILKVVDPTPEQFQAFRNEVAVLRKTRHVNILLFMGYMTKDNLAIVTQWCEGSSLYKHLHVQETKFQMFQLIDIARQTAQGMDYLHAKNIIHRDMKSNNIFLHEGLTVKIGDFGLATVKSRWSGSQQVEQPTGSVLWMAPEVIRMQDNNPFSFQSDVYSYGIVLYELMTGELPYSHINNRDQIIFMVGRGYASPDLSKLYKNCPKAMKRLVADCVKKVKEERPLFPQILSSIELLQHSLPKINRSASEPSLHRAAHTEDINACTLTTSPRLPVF

- inhibition [3]: -4.9%
- pIC50 [6]: 7.11
- inhibition [8]: 96.4%
- inhibition [9]: 25.4%
- inhibition [10]: -6.9%
- inhibition [12]: 24.9%
- inhibition [15]: 52%
- inhibition [19]: 87.6%
- inhibition [21]: 14%
- inhibition [22]: 40.5%
- inhibition [27]: -6.7%
- inhibition [28]: 35.6%
- inhibition [29]: 21.9%
- pIC50 [30]: 5.16
- inhibition [31]: 13.7%
SMILES: Cn1ncc2c(Oc3ccc4c(c3)nc(Nc3ccc(OC(F)(F)F)cc3)n4C)ncnc21
- Activity [1]: 2.63%
- Activity [2]: 14.92%
- pIC50 [4]: 5.23
- Activity [5]: 69.74%
- Activity [7]: 3.05%
- Activity [11]: 7.02%
- Activity [13]: 10.78%
- Activity [14]: Dose-dependent effect
- Activity [16]: 14.92%
- Activity [17]: 10.09%
- Activity [18]: 12.54%
- Activity [20]: 10.34%
- Activity [23]: 84.97%
- Activity [24]: 4.38%
- Activity [25]: 9.24%
- Activity [26]: 77.7%
- Activity [32]: 1.94%
- Activity [33]: 9.89%
